The values below come from ChEMBL document CHEMBL4041535, “Rational design, synthesis and in vitro evaluation of novel exo-methylene butyrolactone salicyloylamide as NF-κB inhibitor” (Bioorg Med Chem Lett, 2017).

Data set [1] concerns the target Transcription factor p65 (Homo sapiens) (UniProt Q04206). In words: Inhibition of constitutively activated NFkappaB p65 in human ES2 cells at 3 to 10 ug/ml after 2 hrs by kappaB DNA binding based colorimetric method. Type of data set: cell-based. In a few lines: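 ES-2 cells exposed to compound 2 h. Nuclear extract prepared. p65 binding to κB DNA-coated dish detected with labeled p65 antibody.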

Data set [2] has as its system RAW264.7. In words: Cytotoxicity against mouse RAW264.7 cells assessed as reduction in cell viability up to 1 ug/ml after 24 hrs by MTT assay. In kind it is cell-based. The settings on record: raw264.7, 24 h. The method, boiled down: (§1)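 Cells treated with compound 24 h; viability by MTT. Mean ± SD of 3 determinations.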
For data set [3], the target named is Transcription factor p65 (Homo sapiens) (UniProt Q04206). In words: Inhibition of NFkappaB p65 in human ES2 cells assessed as reduction in MMP2 mRNA expression at 0.1 to 1 ug/ml after 24 hrs by qPCR method. In kind it is cell-based. The method, boiled down: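 ES-2 cells incubated with compound 24 h; MMP-2 mRNA detected by semi-quantitative PCR.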
The target of data set [4] is Transcription factor p65 (Mus musculus) (UniProt Q04207). Put plainly: Inhibition of LPS-induced NFkappaB p65 activation in mouse RAW264.7 cells at 0.3 to 1 ug/ml preincubated for 30 mins followed by LPS addition measured after 2 hrs by kappaB DNA binding based colorimetric method. In kind it is cell-based. The method, boiled down:
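RAW264.7 cells given compound 30 min before LPS, stimulated 2 h. Nuclear extract prepared. p65 binding measured on κB DNA-coated dish with labeled p65 antibody (TransAM kit). Mean ± SD of 3 independent experiments.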

Data set [5] shares this target. In words: Inhibition of LPS-induced NFkappaB p65-mediated iNOS induction in mouse RAW264.7 cells assessed as reduction in NO production at 1 ug/ml using 12 hrs PBS incubated compound preincubated for 30 mins with cells followed by LPS addition measured after 24 hrs by Griess assay. In kind it is cell-based. The method, boiled down:
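Compound pre-incubated in PBS at 100 µg/ml, then added to RAW264.7 cells to give 1 µg/ml. LPS 10 ng/ml added 30 min later, 24 h. NO by Griess assay. Mean ± SD of 3 determinations.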

For data set [6] the target is unchanged. Put plainly: Inhibition of LPS-induced NFkappaB p65-mediated TNF-alpha secretion in mouse RAW264.7 cells at 0.1 to 1 ug/ml preincubated for 30 mins followed by LPS addition measured after 24 hrs by ELISA. Type of data set: cell-based. In a few lines: (§2)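 RAW264.7 cells given compound 30 min before LPS, then incubated 24 h. IL-6, IL-1β, TNF-α in medium quantified by ELISA. Mean ± SD of 3 determinations.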

Data set [7] is described as follows: Chemical stability in PBS at 100 ug/ml up to 12 hrs at 37 degC by HPLC analysis. Type of data set: physicochemical. Conditions: buffer. The method, boiled down: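 Compound dissolved in PBS at 100 µg/ml, held at 37 °C for 0, 30 min, 1, 2, 6, 12 h. Extracted into ethyl acetate, dried, then quantified by HPLC. Column: ODS at 40 °C. Mobile phase: acetonitrile/0.1% ammonium acetate (22:78), 0.3 mL/min. UV detection at 254 nm. Mean ± SD of 3 determinations.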

In data set [8] the target is Transcription factor p65 (Mus musculus) (UniProt Q04207). In words: Inhibition of LPS-induced NFkappaB p65-mediated iNOS induction in mouse RAW264.7 cells assessed as reduction in NO production preincubated for 30 mins followed by LPS addition measured after 24 hrs by Griess assay. Type of data set: cell-based. In a few lines:
(§3)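 RAW264.7 cells given compound 30 min before LPS, then incubated 24 h. Nitrite in medium measured by Griess assay. Mean ± SD of 3 determinations.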

The target is the same in data set [9]. In words: Inhibition of kappaB DNA binding to NFkappaB p65 in LPS-stimulated mouse RAW264.7 nuclear extract at 3 to 10 ug/ml after 15 mins by colorimetric method. In a few lines: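 RAW264.7 cells stimulated with LPS 2 h to accumulate nuclear NF-κB. Nuclear extract prepared; compound added directly to extract. p65-κB DNA binding read with TransAM NF-κB p65 kit. Mean ± SD of 3 independent experiments.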

Data set [10] concerns the target Transcription factor p65 (Homo sapiens) (UniProt Q04206). In words: Inhibition of NFkappaB p65 in human ES2 cells assessed as reduction in MMP2 secretion at 3 to 10 ug/ml after 24 hrs by ELISA. In kind it is cell-based. In a few lines: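 ES-2 cells incubated with compound 24 h; secreted MMP-2 in medium by ELISA. Mean ± SD of 3 determinations.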
For data set [11], the target named is Transcription factor p65 (Mus musculus) (UniProt Q04207). In words: Inhibition of LPS-induced NFkappaB p65-mediated iNOS mRNA expression in mouse RAW264.7 cells at 0.1 to 1 ug/ml preincubated for 30 mins followed by LPS addition measured after 24 hrs by qPCR method. Type of data set: cell-based. The method, boiled down: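 RAW264.7 cells incubated with compound plus LPS 24 h; iNOS mRNA detected by semi-quantitative PCR.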

Data set [12] addresses Transcription factor p65 (Homo sapiens) (UniProt Q04206). Put plainly: Inhibition of kappaB DNA binding to NFkappaB p65 in human ES2 nuclear extract at 3 to 10 ug/ml after 15 mins by colorimetric method. In a few lines:
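Compound added directly to ES-2 nuclear extract. p65 binding to κB DNA-coated dish detected with labeled p65 antibody. Mean ± SD of 3 independent experiments.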

Data set [13] is described as follows: Cytotoxicity against human ES2 cells assessed as reduction in cell viability up to 30 ug/ml after 24 hrs by MTT assay. In kind it is cell-based. The settings on record: es2, 24 h. The method, boiled down:
as §1

Data set [14] has as its system ES2. Put plainly: Antimigratory activity against human ES2 cells at 1 to 10 ug/ml after 24 hrs by radius 96-well migration assay. Type of data set: functional, cell-based. In a few lines: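 ES-2 cells treated 24 h; migration read by Radius 96-well cell migration assay. Mean ± SD of 3 determinations.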
Data set [15] has as its system ES2. Put plainly: Anti-invasive activity against human ES2 cells at 0.1 to 0.3 ug/ml after 24 hrs by Diff-Quick staining based matrigel chamber assay. In kind it is functional, cell-based. In a few lines:
(§4)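 ES-2 ovarian clear cell carcinoma cells exposed to compound 24 h; invasion through Matrigel chamber. Mean ± SD of 4 fields.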

The target of data set [16] is Transcription factor p65 (Mus musculus) (UniProt Q04207). Put plainly: Inhibition of LPS-induced NFkappaB p65-mediated IL-1beta secretion in mouse RAW264.7 cells at 0.1 to 1 ug/ml preincubated for 30 mins followed by LPS addition measured after 24 hrs by ELISA. In kind it is cell-based. The method, boiled down: as §2
The target is the same in data set [17]. Put plainly: Inhibition of LPS-induced NFkappaB p65-mediated IL-6 secretion in mouse RAW264.7 cells at 0.1 to 1 ug/ml preincubated for 30 mins followed by LPS addition measured after 24 hrs by ELISA. In kind it is cell-based. The method, boiled down: as §2
Data set [18] shares this target. Put plainly: Inhibition of LPS-induced NFkappaB p65-mediated iNOS induction in mouse RAW264.7 cells assessed as reduction in NO production at 0.3 to 10 ug/ml preincubated for 30 mins followed by LPS addition measured after 24 hrs by Griess assay. Type of data set: cell-based. The method, boiled down: as §3
Data set [19] relates to ES2. In words: Anti-invasive activity against human ES2 cells at 1 to 10 ug/ml after 24 hrs by Diff-Quick staining based matrigel chamber assay. In kind it is functional, cell-based. In a few lines: as §4

Activity calls are given as the source filed them. The calls are words filed in the database; no cut-off is given here.

Sequence of Transcription factor p65 (Homo sapiens) (Q04206 whole entry): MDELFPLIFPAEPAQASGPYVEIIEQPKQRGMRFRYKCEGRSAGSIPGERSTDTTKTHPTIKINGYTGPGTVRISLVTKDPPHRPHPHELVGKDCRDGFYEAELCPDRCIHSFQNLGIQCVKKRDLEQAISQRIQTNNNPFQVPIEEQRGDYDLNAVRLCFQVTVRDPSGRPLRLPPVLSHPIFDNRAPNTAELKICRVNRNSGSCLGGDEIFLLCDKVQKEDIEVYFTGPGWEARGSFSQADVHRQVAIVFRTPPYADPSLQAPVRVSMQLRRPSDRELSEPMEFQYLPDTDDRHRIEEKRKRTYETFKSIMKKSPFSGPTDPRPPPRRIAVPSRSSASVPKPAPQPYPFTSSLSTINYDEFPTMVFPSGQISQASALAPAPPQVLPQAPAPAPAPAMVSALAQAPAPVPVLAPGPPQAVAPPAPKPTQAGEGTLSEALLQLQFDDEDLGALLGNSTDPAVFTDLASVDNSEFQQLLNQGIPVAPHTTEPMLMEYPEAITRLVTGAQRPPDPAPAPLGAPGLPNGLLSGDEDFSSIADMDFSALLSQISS
Sequence of Transcription factor p65 (Mus musculus) (Q04207 whole entry): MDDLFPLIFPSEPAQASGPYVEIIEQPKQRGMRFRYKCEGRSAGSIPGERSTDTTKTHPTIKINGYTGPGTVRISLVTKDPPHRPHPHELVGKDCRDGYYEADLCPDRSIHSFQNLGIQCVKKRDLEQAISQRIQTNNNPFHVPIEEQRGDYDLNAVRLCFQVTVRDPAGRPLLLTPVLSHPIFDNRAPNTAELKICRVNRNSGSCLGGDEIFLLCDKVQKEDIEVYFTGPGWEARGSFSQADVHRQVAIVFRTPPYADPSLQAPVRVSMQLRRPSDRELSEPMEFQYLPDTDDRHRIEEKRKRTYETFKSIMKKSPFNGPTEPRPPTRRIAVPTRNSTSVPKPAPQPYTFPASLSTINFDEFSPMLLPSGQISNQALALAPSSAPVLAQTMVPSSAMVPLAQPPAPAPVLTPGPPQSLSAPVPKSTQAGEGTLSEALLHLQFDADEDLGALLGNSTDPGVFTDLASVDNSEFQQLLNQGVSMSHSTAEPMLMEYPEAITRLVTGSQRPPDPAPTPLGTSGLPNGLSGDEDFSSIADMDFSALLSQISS

Turning to `C=C1C(=O)OC[C@H]1NC(=O)c1ccccc1O`, the inhibition result in data set [1], in data set [3], in data set [4], in data set [5], in data set [6] and in [9] was “Active” in each case. Also, the inhibition entry in data set [10], in data set [11], in data set [12], in [14], in data set [15] and in [16] was “Active” each time. Moreover, the inhibition result in data set [17] was “Active”. In addition, the Activity result in data set [2] and in [13] was “Non-Toxic” throughout. Also, the Stability result in data set [7] is listed as “Stable”. For the same compound, the inhibition result in data set [8] was “Dose-dependent effect”.

`O=C(NC1=CC(=O)[C@H]2O[C@H]2[C@H]1O)c1ccccc1O` [DEHYDROXYMETHYLEPOXYQUINOMICIN]: the inhibition entry in data set [1], in [4], in data set [18], in data set [9] and in [19] was “Active” in each case. The Stability result in data set [7] was “Unstable”.
